Test results reported in publication PMC3409840 (ACS medicinal chemistry letters, 2012).

Experiments:
IκBα = conditions: 16 µM; cited from earlier work
DU-145 = assay: Cellular cytotoxicity by Alamar Blue staining, DU-145; type: cell-based, human; conditions: for IC50 against DU-145 relative to reported IC50 of cryptocaryone: fold higher than cryptocaryone
RWPE-1 = assay: Cellular cytotoxicity by Alamar Blue staining, RWPE-1; type: cell-based, human; conditions: mean ± SD
Vero = assay: Cellular cytotoxicity by Alamar Blue staining, Vero; type: cell-based, African green monkey; conditions: mean ± SD
CCRF-CEM = assay: Cellular cytotoxicity by Alamar Blue staining, CCRF-CEM; type: cell-based, human; conditions: 48-hr cytotoxicity assay, mean ± SD
NF-κB = NF-κB luciferase reporter assay in A549 cells induced with TNF-α; type: cell-based, human
How it was run: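 A549 lung cancer cells carrying a stably transfected luciferase reporter behind six consensus NF-κB binding-site repeats. Cells induced with TNF-α and treated with test compound at 100, 50 and 10 μM (preliminary screen at 50 μM). Non-induced and TNF-α-induced wells serve as controls. Read-out is luciferase signal. Cell viability was checked in parallel under identical conditions.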

IL-8 = assay: Secreted IL-8 protein by ELISA in TNF-α-induced DU-145 cells; type: cell-based, human
How it was run: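 DU-145 cells dosed with DMSO vehicle or test compound (100 μM and 33 μM), followed by TNF-α induction of the NF-κB pathway. Non-induced and induced vehicle controls were included. Secreted IL-8 protein in the cell medium was quantified by ELISA.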

IL-8 mRNA = assay: Semi-quantitative RT-PCR of IL-8 mRNA in TNF-α-induced DU-145 cells; type: cell-based, human; conditions: 33 µM, lowest concentration tested
How it was run: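 DU-145 cells given DMSO vehicle or test compound (100 μM and 33 μM), then induced with TNF-α, alongside non-induced and induced controls. IL-8 mRNA was assessed by semiquantitative (traditional) RT-PCR, with GAPDH mRNA amplified as the reference transcript.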

p65 [1] = assay: Western blot of p65 in nuclear lysate of NF-κB-induced DU-145 cells; type: cell-based, human
How it was run: (§1)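 Cells were dosed with test compound at 100 μM or 25 μM, or with DMSO vehicle, and the NF-κB pathway was then induced with TNF-α. Controls were noninduced and TNF-α-induced cells, both given vehicle.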

p65 [2] = assay: Western blot of p65 in nuclear lysate of NF-κB-induced CCRF-CEM cells; type: cell-based, human
How it was run: as §1

[3] = Solubility under the NF-κB reporter assay conditions; type: physicochemical; conditions: 50 µM screen
[4] = NMR-based thiol reactivity assay with cysteamine; conditions: two molar equivalents of cysteamine, DMSO-d6/D2O PBS, 1H NMR

For `O=C1C[C@@H]2/C(=C(O)\C=C\c3ccccc3)C(=O)C=C[C@@H]2O1` [cryptocaryone], the “inhibition of IκBα degradation (in words)” value (IκBα) is listed as “inhibit the degradation of IκBα”.

For `CC(=O)O/C(=C1\CO[C@]2(C)CCC(=O)C[C@H]12)c1ccccc1` (racemic) [Compound 12], the “IC50 DU-145” value (DU-145; 48-hr cytotoxicity assay, Alamar Blue, mean ± SD) was “no appreciable toxicity”, the “IC50 RWPE-1” value (RWPE-1) was “no appreciable toxicity” and the “IC50 Vero” value (Vero) was “no appreciable toxicity”. The “IC50 CCRF-CEM” value (CCRF-CEM) was “no appreciable toxicity”, the “decrease in potency compared to 11” value (NF-κB; 100 µM) was ~ 4 fold and the “reduction of NF-κB activity” value (NF-κB; 100 µM, highest concentration tested) was 24%. The “secreted IL-8 levels” value (IL-8; 100 µM) was 4,900 pg/mL.

With `CC(=O)O/C(C)=C1\CO[C@]2(c3ccccc3)C=CC(=O)C[C@H]12` (racemic) [Compound 11] the “IC50 against DU-145 relative to reported IC50 of cryptocaryone” value (DU-145) was “approximately 15 fold”, the “IL-8 mRNA production (in words)” value (IL-8 mRNA) was “visibly lower levels than that of 10” and the “inhibition of nuclear translocation of p65” value (“inhibition … of p65” below) (p65 [1]; 25 µM) was “Partial inhibition of p65 nuclear translocation”. For the same molecule, the “inhibition … of p65” value (p65 [1]; 100 µM) was “completely inhibited nuclear translocation of p65”, the “inhibition … of p65” value (p65 [2]; 25 µM) was “Partial inhibition of p65 nuclear translocation” and the “inhibition … of p65” value (p65 [2]; 100 µM) was “completely inhibited nuclear translocation of p65”. The “enhancement in potency compared with racemic 11” value (NF-κB; 50 µM) was 2 fold, the “secreted IL-8 levels” value (IL-8; 33 µM) was 2,970 pg/mL and the “effect on IL-8 protein levels (in words)” value (IL-8; highest concentration tested (100 µM)) was “depleted IL-8 protein levels to nearly undetectable levels”.

For `CO[C@@]12C=C(Br)C(=O)C[C@@H]1/C(=C(/OC(C)=O)c1ccccc1)CC2` (racemic) [Compound 4], the “solubility under the assay conditions” value [3] was “poorly soluble under the assay conditions”.

For `CC(=O)O/C(=C1\CO[C@]2(C)C=CC(=O)C[C@H]12)c1ccccc1` (racemic) [Compound 10], the “IC50 against DU-145 relative to reported IC50 of cryptocaryone” value (DU-145) was “approximately 15 fold”, the “time to disappearance of vinyl proton doublets after cysteamine addition” value [4] was no more than 5 min and the “inhibition … of p65” value (p65 [1]; 25 µM) was “Partial inhibition of p65 nuclear translocation”. The “inhibition … of p65” value (p65 [1]; 100 µM) was “completely inhibited nuclear translocation of p65”, the “inhibition … of p65” value (p65 [2]; 25 µM) was “Partial inhibition of p65 nuclear translocation” and the “inhibition … of p65” value (p65 [2]; 100 µM) was “completely inhibited nuclear translocation of p65”. The “secreted IL-8 levels” value (IL-8; 33 µM) was 3,480 pg/mL.
